KCNQ1 inh – inhibitors of human KCNQ1 channel, primary screen, cell-based, thallium flux, high-throughput | CHO-K1 KCNQ1, FluxOR thallium flux fluorescence; active compounds read high | Potassium voltage-gated channel subfamily KQT member 1 (Homo sapiens), P51787 | B-score at 10 µM | 310,000 compounds, 1.3% hits;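 active means compounds whose thallium flux B-score, printed positive for inhibition, exceeds three library SD while starting fluorescence stays within three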;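 further: channel opened by potassium depolarization with thallium stimulus after 20 min compound exposure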
Target sequence (P51787 whole entry, looked up): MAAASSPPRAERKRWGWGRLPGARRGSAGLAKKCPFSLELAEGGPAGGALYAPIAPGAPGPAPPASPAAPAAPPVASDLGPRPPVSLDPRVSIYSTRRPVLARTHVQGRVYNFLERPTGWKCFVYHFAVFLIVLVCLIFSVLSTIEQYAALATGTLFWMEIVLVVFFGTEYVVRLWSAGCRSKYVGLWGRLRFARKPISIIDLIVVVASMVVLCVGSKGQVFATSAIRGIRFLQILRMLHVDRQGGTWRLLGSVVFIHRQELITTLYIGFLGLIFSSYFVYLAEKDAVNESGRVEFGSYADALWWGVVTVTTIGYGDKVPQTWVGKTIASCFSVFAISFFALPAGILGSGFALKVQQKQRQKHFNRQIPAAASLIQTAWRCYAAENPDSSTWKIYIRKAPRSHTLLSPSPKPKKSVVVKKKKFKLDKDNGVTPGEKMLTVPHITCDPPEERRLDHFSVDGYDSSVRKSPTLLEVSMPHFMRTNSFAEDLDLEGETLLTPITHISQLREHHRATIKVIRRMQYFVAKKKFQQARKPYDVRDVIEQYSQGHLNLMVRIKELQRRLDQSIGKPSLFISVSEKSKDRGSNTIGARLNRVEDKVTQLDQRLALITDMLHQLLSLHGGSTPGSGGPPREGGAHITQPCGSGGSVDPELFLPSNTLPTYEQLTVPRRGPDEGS
hERG rescue – hERG rescue from dofetilide block, primary screen, cell-based, CHO-hERG, FluxOR thallium flux, dofetilide IC70 | Voltage-gated inwardly rectifying potassium channel KCNH2 (Homo sapiens), Q12809 | dofetilide IC70 present | activation (rescue from dofetilide block), less the hit threshold, % at 10 µM | 310,000 compounds, 0.51% hits | AID 1511, 2009;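 active means activation above the mean of controls blocked by dofetilide plus 5 SD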;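 further: thallium influx through hERG after potassium depolarization seen as dye fluorescence rise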
KCNQ1 act – potentiators or activators of KCNQ1 channel, primary screen, cell-based, thallium flux, high-throughput | Potassium voltage-gated channel subfamily KQT member 1 (Homo sapiens), P51787 | B-score at 10 µM | CHO-K1 KCNQ1, thallium flux FluxOR fluorescence; active compounds read high | 310,000 compounds, 0.35% hits;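 active means fluorescence ratio B-score, a plate-corrected score, at least three library SD, with initial intensity B-score within 5 SD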
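System: Stable KCNQ1 CHO-K1 line | Incubation: 90 min dye loading and 20 min compound exposure, both at room temperature | Measure: Ratio B score | Medium: Assay buffer for compound exposure, DMSO matched across wells | Compound dosing: Single-concentration screen | Probe or stimulus: K+/Tl+ depolarizing stimulus | Measured by: Kinetic FluxOR fluorescence, 10 s baseline plus 110 s post-stimulus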
KCNK3 block – human KCNK3 channel inhibitors, primary screen, CHO cells, FluxOR thallium flux, B-score; FluxOR fluorescence; active compounds read low; Potassium channel subfamily K member 3 (Homo sapiens), O14649; AID 602410, 2012; 340,000 compounds, 0.84% hits; B-score at 10 µM;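 active means B-score under library mean minus 4 SD, starting fluorescence ratio at most library mean plus 5 SD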;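 further: more negative B-score means stronger inhibition of thallium flux through KCNK3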
Kir21 inh – inhibitors of mouse Kir2.1 inward-rectifier potassium channel | Inward rectifier potassium channel 2 (Mus musculus), P35561 | 310,000 compounds, 0.85% hits | HEK293-Kir2.1, FluxOR thallium flux fluorescence; active compounds read low | B-score at 10 µM;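 active means fluorescence ratio B-score at or below minus 3 SD of library scores, with starting-brightness B-score within 2 SD, cut at about -4.2 in these data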;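 further: channel flux triggered by added potassium and thallium sulfate stimulus; B-score of peak minus minimum fluorescence over baseline after thallium stimulus; more negative B-score means stronger Kir2.1 block with less thallium influx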
KCNK9 inh – KCNK9 potassium channel inhibitors, primary screen, HEK293 cells, thallium flux. 310,000 compounds, 1.2% hits. AID 488922, 2010. FluxOR thallium flux fluorescence; active compounds read low. B-score at 10 µM;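 active means ratio B-score over 3 SD below the library mean, with starting fluorescence within 5 SD of its mean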;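 further: negative B-score means less thallium flux so channel inhibition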
KCNQ1 inh valid – KCNQ1 potassium channel inhibitors, confirmation, cell-based, Tl flux, duplicate | shares compounds with KCNQ1 inh | KCNQ1 cell line, FluxOR thallium flux fluorescence | inhibition, % at 10 µM | 1,600 compounds, 93% hits | AID 588353, 2011;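 active means primary screen active, with duplicate mean exceeding buffer control mean plus 3 SD of buffer wells, cut at about 28% in these data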
CHO KCNQ1 ctr – thallium flux effects in parental CHO cells, counter-screen for KCNQ1 inhibitor project, cell-based, Tl flux | fluorescence ratio (Tl flux) at 10 µM | parental CHO-K1, FluxOR thallium flux fluorescence ratio; active compounds read low; zero means no signal rise above baseline | 1,600 compounds, 21% hits | shares compounds with KCNQ1 inh;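 active means mean of duplicate thallium-flux fluorescence ratios in parental host cells more than 5 SD below the buffer control mean, cut at about 0.38 in these data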;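 further: ratio is peak minus minimum fluorescence divided by baseline fluorescence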
KCNQ1 ephys val – KCNQ1 channel inhibitors, confirmation, orthogonal assay, cell-based, automated electrophysiology; shares compounds with KCNQ1 inh; KCNQ1-CHO cells, automated patch clamp current; calls only at 10 µM; 490 compounds, 20% hits; AID 624120, 2012;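 active means KCNQ1 current drop exceeding 3 SD of negative control wells, seen in both duplicate runs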;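 further: steady state current during a 2 s step from -80 to +40 mV; negative values mean current inhibition and positive values mean potentiation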
KCNQ2 spec – KCNQ2 channel inhibition, selectivity assay for KCNQ1 inhibitor project, cell-based; shares compounds with KCNQ1 inh; KCNQ2 cells, FluxOR thallium flux fluorescence; inhibition, % at 10 µM; 1,600 compounds, 71% hits; AID 651746, 2012;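 active means mean percent inhibition of the KCNQ2 thallium signal more than 5 SD above the buffer-only control wells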;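 further: KCNQ2 expressed in CHO cells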
KCNQ1 KCNE1 spec – KCNQ1/KCNE1 channel inhibition, selectivity assay for KCNQ1 inhibitor project, CHO-K1 cells, thallium flux, FluxOR; 1,600 compounds, 77% hits; FluxOR thallium flux fluorescence; inhibition, % at 10 µM; shares compounds with KCNQ1 inh; AID 652147, 2013;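 active means mean percent inhibition of duplicate wells above the buffer-only control mean plus 3 SD of those controls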
KCNK9 inh conf – KCNK9 potassium channel inhibitors, confirmation, HEK293 cells, thallium flux, duplicate. shares compounds with KCNK9 inh. FluxOR thallium flux fluorescence. inhibition, % at 10 µM. 4,900 compounds, 43% hits. AID 492992, 2010;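 active means thallium signal inhibited by more than 5 SD of the compound-free buffer control wells, on both duplicate plates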
Kir2-1 spec – mouse Kir2.1 channel inhibition, confirmation, selectivity assay for KCNK9 modulator project, cell-based, HEK293, thallium flux. inhibition, % at 10 µM. shares compounds with KCNK9 inh. Kir2.1 cells, FluxOR thallium flux fluorescence. 4,900 compounds, 4% hits;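 active means thallium signal drop more than 5 SD beyond the mean of the no-compound control wells, seen in both duplicate plates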;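 further: signal is fluorescence rise after thallium addition divided by baseline fluorescence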
HEK293 Tl ctr – thallium flux in non-induced HEK293 cells, confirmation, counter-screen for KCNK9 inhibitor project, cell-based, second counter screen, non-induced KCNK9-HEK293; shares compounds with KCNK9 inh; FluxOR thallium flux; inhibition, % at 10 µM; 4,900 compounds, 40% hits;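 active means thallium signal drop beyond 5 SD of the untreated control mean, on both duplicate plates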
Of the large screens only hits and unclear results are named; the others gave an inactive call (follow-up assays come after a bar, where shown). A selection: hits, their analogues and other compounds. The true share with any hit is near 3.7%.

C/C(=N\Nc1nc(-c2ccccc2O)nc2ccccc12)c1ccccc1	none
COn1c(SCc2ccccc2)nc2ccccc2c1=O	none
CCc1ccc2c(CN3CCC(C(=O)OC)CC3)cc(=O)oc2c1	none
CC(N=c1ccccn1C(=O)Nc1ccc(Cl)cc1)c1ccco1 (stereo unspecified)	KCNQ1 inh 10 (no result: KCNK3 block) | KCNQ1 inh valid 62 | CHO KCNQ1 ctr inactive | KCNQ2 spec 61% | KCNQ1 KCNE1 spec inactive
CC(=O)c1cccc(NC(=S)NCCc2ccc(Cl)cc2)c1	KCNQ1 inh 8 | KCNQ1 inh valid 43.0 | CHO KCNQ1 ctr inactive | KCNQ2 spec inactive | KCNQ1 KCNE1 spec inactive
CC(C)(C)c1ccc(-c2nc(NCc3cccnc3)c3ccccc3n2)cc1	KCNQ1 inh 15, KCNK9 inh -9.3 | KCNQ1 inh valid 152 | CHO KCNQ1 ctr inactive | KCNQ1 ephys val inactive | KCNQ2 spec 100% | KCNQ1 KCNE1 spec 186% | KCNK9 inh conf 26% | Kir2-1 spec inactive | HEK293 Tl ctr 42%
CCCn1c(CN2CCN(c3cccc(Cl)c3)CC2)nc2c1c(=O)n(C)c(=O)n2C	KCNQ1 inh 7 | KCNQ1 inh valid 80 | CHO KCNQ1 ctr inactive | KCNQ2 spec 127% | KCNQ1 KCNE1 spec 36%
O=C(Nc1cccc(-c2ccc(N3CCOCC3)nn2)c1)c1ccc(F)cc1F	none
CCOc1ccc(NS(=O)(=O)c2ccc(C(=O)N3CCCCCC3)cc2)cc1	none | KCNK9 inh conf inactive | Kir2-1 spec inactive | HEK293 Tl ctr inactive
CCOc1ccc(OC(=O)NC(c2ccccc2)C(Cl)(Cl)Cl)cc1 (stereo unspecified)	KCNQ1 inh 8 | KCNQ1 inh valid 111 | CHO KCNQ1 ctr inactive | KCNQ2 spec 101% | KCNQ1 KCNE1 spec 168% | KCNK9 inh conf inactive | Kir2-1 spec inactive | HEK293 Tl ctr inactive
COc1ccc(CNC(=O)CN2C(=O)NC(c3ccccc3)(c3ccccc3)C2=O)cc1OC	none (no result: KCNQ1 inh, hERG rescue, KCNQ1 act, Kir21 inh, KCNK9 inh)
Cc1nc2cc(NCc3ccccc3O)ccc2n1Cc1ccccc1	KCNQ1 inh 8 | KCNQ1 inh valid 50 | CHO KCNQ1 ctr inactive | KCNQ2 spec inactive | KCNQ1 KCNE1 spec 43%
COc1ccc(Cn2nnc3c(=O)[nH]c(C4CCN(S(=O)(=O)c5ccc(C)cc5)CC4)nc32)cc1	none
Cc1sc2nc(SCc3ccc(C(=O)O)cc3)n(Cc3ccco3)c(=O)c2c1C	none | KCNK9 inh conf inactive | Kir2-1 spec inactive | HEK293 Tl ctr inactive
CCOc1ccc2[nH]c3c(NCC(C)C)ncnc3c2c1	KCNQ1 inh 6 | KCNQ1 inh valid 69.0 | CHO KCNQ1 ctr inactive | KCNQ2 spec 93.7% | KCNQ1 KCNE1 spec 69.5%
Cc1cccc(/C=C/c2onc(C)c2S(=O)(=O)N2CCC(C(=O)N3CCC(C)CC3)CC2)c1	KCNQ1 inh 6 | KCNQ1 inh valid 52 | CHO KCNQ1 ctr inactive | KCNQ2 spec inactive | KCNQ1 KCNE1 spec 56% | KCNK9 inh conf inactive | Kir2-1 spec inactive | HEK293 Tl ctr inactive
Cc1csc2c(N3CCN(C(=S)Nc4ccc(C(F)(F)F)cc4)CC3)ncnc12	KCNQ1 inh 12 | KCNQ1 inh valid 82 | CHO KCNQ1 ctr inactive | KCNQ2 spec inactive | KCNQ1 KCNE1 spec 178%
O=S1(=O)N=C(c2ccccc2)C=C(c2ccccc2)N1	none (no result: KCNQ1 inh, hERG rescue, KCNQ1 act, Kir21 inh, KCNK9 inh)
CC(C)(C)c1nc(SCC(=O)c2ccccc2)c2ccccc2n1	KCNQ1 inh 9, KCNK9 inh -9 | KCNQ1 inh valid 84 | CHO KCNQ1 ctr inactive | KCNQ2 spec inactive | KCNQ1 KCNE1 spec 58% | KCNK9 inh conf 46% | Kir2-1 spec 51% | HEK293 Tl ctr 47%
O=C(NCCCCc1ccccc1)C12CN(Cc3ccccc3)CC1C(c1cccc([N+](=O)[O-])c1)=NO2 (stereo unspecified)	none | KCNK9 inh conf inactive | Kir2-1 spec inactive | HEK293 Tl ctr inactive
O=C(O)C1CCCN1c1nc(-c2ccc(Cl)c(Cl)c2)cc(C(F)(F)F)n1 (stereo unspecified)	none (no result: KCNQ1 inh, hERG rescue, KCNQ1 act, Kir21 inh, KCNK9 inh)
CC(C)CSC1=NSC2=NC(=O)/C(=C\c3coc4ccccc4c3=O)C(=N)N12	KCNQ1 inh 25 | KCNQ1 inh valid active | CHO KCNQ1 ctr 0.004 | KCNQ2 spec inactive | KCNQ1 KCNE1 spec inactive
CCn1c(=O)n(CC)c2cc(N3CCCC3)c(NC(=O)c3cc(Br)ccc3OC)cc21	KCNQ1 inh 9, KCNK9 inh -18 (no result: KCNK3 block) | KCNQ1 inh valid 162 | CHO KCNQ1 ctr 0.33 | KCNQ2 spec 123% | KCNQ1 KCNE1 spec active | KCNK9 inh conf 72% | Kir2-1 spec inactive | HEK293 Tl ctr inactive

Screens from PubChem.
